{"source": "ChEMBL document CHEMBL3875168", "about": "“Synthesis and apoptosis inducing studies of triazole linked 3-benzylidene isatin derivatives” (Eur J Med Chem, 2016)", "key": {"DU-145 [1]": {"test_system": "DU-145", "experiment": "Induction of apoptosis in human DU145 cells assessed as increase in necrotic cells after 24 hrs by Annexin V-FITC/propidium iodide staining based flow cytometry", "format": "functional, cell-based"}, "DU-145 [2]": {"test_system": "DU-145", "experiment": "Induction of mitochondrial membrane potential loss in human DU145 cells at 5 uM after 24 hrs by flow cytometry (reference value: 5.39%)", "format": "functional"}, "[3]": {"experiment": "Cell cycle arrest in human DU145 cells assessed as accumulation at S phase at 5 uM after 24 hrs by propidium iodide staining-based flow cytometry (reference value: 10.3%)", "format": "functional", "conditions": "DU-145", "in_short": "(§1)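 Compound given to DU145 at 2.5 and 5.0 μM for 24 h alongside untreated cells. Cells harvested, PBS-washed, fixed in ice-cold 70% ethanol, then stained 30 min at 37 °C in the dark with propidium iodide (50 μg/mL) plus RNase A (20 μg/mL) in 0.1% Triton X-100. About 10000 events per sample read by flow cytometry; a representative of three independent experiments is shown.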"}, "DU-145 [4]": {"test_system": "DU-145", "experiment": "Induction of mitochondrial membrane potential loss in human DU145 cells after 24 hrs by flow cytometry", "format": "functional, cell-based"}, "[5]": {"experiment": "Cell cycle arrest in human DU145 cells assessed as accumulation at G2/M phase after 24 hrs by propidium iodide staining-based flow cytometry", "format": "functional", "conditions": "DU-145", "in_short": "as §1"}, "DU-145 [6]": {"test_system": "DU-145", "experiment": "Induction of apoptosis in human DU145 cells assessed as viable cells at 2.5 uM after 24 hrs by Annexin V-FITC/propidium iodide staining based flow cytometry (reference value: 90.32%)", "format": "functional", "conditions": "DU-145, 24 h, read-out: Activity"}, "DU-145 [7]": {"test_system": "DU-145", "experiment": "Induction of apoptosis in human DU145 cells assessed as late apoptotic cells at 2.5 uM after 24 hrs by Annexin V-FITC/propidium iodide staining based flow cytometry (reference value: 5.4%)", "format": "functional"}, "DU-145 [8]": {"test_system": "DU-145", "experiment": "Induction of apoptosis in human DU145 cells assessed as decrease in Bcl2 level after 48 hrs by Western blot analysis", "format": "functional, cell-based"}, "[9]": {"experiment": "Cytotoxicity against human HeLa cells assessed as cell growth inhibition after 48 hrs by MTT assay", "format": "functional, cell-based", "in_short": "(§2)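 Cell lines (NCCS) grown in DMEM or RPMI with 10% FBS and antibiotic-antimycotic at 37 °C, 5% CO2, 90% humidity. Cells seeded at 3-5×10^3 per well, treated 48 h with serial dilutions in medium beside vehicle control. Medium replaced with MTT (0.5 mg/mL) for 4 h, absorbance read at 570 nm. IC50 taken from concentration-response curves; sunitinib served as reference.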"}, "DU-145 [10]": {"test_system": "DU-145", "experiment": "Induction of mitochondrial membrane potential loss in human DU145 cells at 2.5 uM after 24 hrs by flow cytometry (reference value: 5.39%)", "format": "functional"}, "[11]": {"experiment": "Cell cycle arrest in human DU145 cells assessed as accumulation at G2/M phase at 2.5 uM after 24 hrs by propidium iodide staining-based flow cytometry (reference value: 29.66%)", "format": "functional", "conditions": "DU-145", "in_short": "as §1"}, "[12]": {"experiment": "Cytotoxicity against human RWPE1 cells assessed as cell growth inhibition after 48 hrs by MTT assay", "format": "toxicity, cell-based, RWPE-1"}, "DU-145 [13]": {"test_system": "DU-145", "experiment": "Induction of apoptosis in human DU145 cells assessed as necrotic cells at 5 uM after 24 hrs by Annexin V-FITC/propidium iodide staining based flow cytometry (reference value: 2.14%)", "format": "functional"}, "DU-145 [14]": {"test_system": "DU-145", "experiment": "Induction of apoptosis in human DU145 cells assessed as formation of fragmented nuclei at 2.5 to 5 uM after 48 hrs by DAPI staining based fluorescence microscopic method", "format": "functional, cell-based", "in_short": "(§3)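 DU145 treated for 48 h, PBS-washed, permeabilized with 0.1% Tween 20 for 10 min and stained with 1 μM DAPI. Nuclear morphology of control and treated cells viewed by fluorescence microscopy (excitation 359 nm, emission 461 nm) at 200x.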"}, "DU-145 [15]": {"test_system": "DU-145", "experiment": "Induction of apoptosis in human DU145 cells assessed as viable cells at 1.25 uM after 24 hrs by Annexin V-FITC/propidium iodide staining based flow cytometry (reference value: 90.32%)", "format": "functional", "conditions": "DU-145, 24 h, read-out: Activity"}, "DU-145 [16]": {"test_system": "DU-145", "experiment": "Induction of apoptosis in human DU145 cells assessed as necrotic cells at 1.25 uM after 24 hrs by Annexin V-FITC/propidium iodide staining based flow cytometry (reference value: 2.14%)", "format": "functional"}, "DU-145 [17]": {"test_system": "DU-145", "experiment": "Induction of apoptosis in human DU145 cells assessed as increase in cytochrome c level after 48 hrs by Western blot analysis", "format": "functional, cell-based"}, "DU-145 [18]": {"test_system": "DU-145", "experiment": "Induction of apoptosis in human DU145 cells assessed as increase in cleaved PARP level after 48 hrs by Western blot analysis", "format": "functional, cell-based"}, "DU-145 [19]": {"test_system": "DU-145", "experiment": "Induction of apoptosis in human DU145 cells assessed as early apoptotic cells at 5 uM after 24 hrs by Annexin V-FITC/propidium iodide staining based flow cytometry (reference value: 2.14%", "format": "functional"}, "DU-145 [20]": {"test_system": "DU-145", "experiment": "Induction of apoptosis in human DU145 cells after 24 hrs by Annexin V-FITC/propidium iodide staining based flow cytometry", "format": "functional, cell-based"}, "DU-145 [21]": {"test_system": "DU-145", "experiment": "Induction of mitochondrial membrane potential loss in human DU145 cells at 1.25 uM after 24 hrs by flow cytometry (reference value: 5.39%)", "format": "functional"}, "[22]": {"experiment": "Cell cycle arrest in human DU145 cells assessed as accumulation at G0/G1 phase at 5 uM after 24 hrs by propidium iodide staining-based flow cytometry (reference value: 62.81%)", "format": "functional", "conditions": "DU-145", "in_short": "as §1"}, "DU-145 [23]": {"test_system": "DU-145", "experiment": "Induction of apoptosis in human DU145 cells assessed as necrotic cells at 2.5 uM after 24 hrs by Annexin V-FITC/propidium iodide staining based flow cytometry (reference value: 2.14%)", "format": "functional"}, "DU-145 [24]": {"test_system": "DU-145", "experiment": "Induction of apoptosis in human DU145 cells assessed as increase in Bax level after 48 hrs by Western blot analysis", "format": "functional, cell-based"}, "DU-145 [25]": {"test_system": "DU-145", "experiment": "Induction of apoptosis in human DU145 cells assessed as formation of pyknotic nuclei at 2.5 to 5 uM after 48 hrs by DAPI staining based fluorescence microscopic method", "format": "functional, cell-based", "in_short": "as §3"}, "DU-145 [26]": {"test_system": "DU-145", "experiment": "Induction of apoptosis in human DU145 cells assessed as increase in intracellular reactive oxygen species at 2.5 to 5 uM after 24 hrs in presence of N-acetyl cysteine by DCFDA dye based spectrofluorometer", "format": "functional, cell-based"}, "[27]": {"experiment": "Cell cycle arrest in human DU145 cells assessed as accumulation at S phase at 2.5 uM after 24 hrs by propidium iodide staining-based flow cytometry (reference value: 10.3%)", "format": "functional", "conditions": "DU-145", "in_short": "as §1"}, "[28]": {"experiment": "Cytotoxicity against human DU145 cells assessed as cell growth inhibition after 48 hrs by MTT assay", "format": "functional, cell-based", "conditions": "DU-145, 48 h", "in_short": "as §2"}, "DU-145 [29]": {"test_system": "DU-145", "experiment": "Induction of morphological changes in human DU145 cells assessed as apoptotic body formation at 1.25 to 5 uM after 48 hrs by acridine orange/ethidium bromide-dual staining based fluorescence microscopic method", "format": "functional, cell-based", "in_short": "(§4)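 DU145 plated at 1×10^6 cells/mL, treated at several concentrations and kept 48 h at 37 °C in 5% CO2. Equal volumes of acridine orange and ethidium bromide (10 μg/mL) added, and cells imaged within 10 min by fluorescence microscopy (excitation 488 nm, emission 550 nm) at 200x.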"}, "[30]": {"experiment": "Cytotoxicity against human A549 cells assessed as cell growth inhibition after 48 hrs by MTT assay", "format": "functional, cell-based", "conditions": "A549, 48 h", "in_short": "as §2"}, "DU-145 [31]": {"test_system": "DU-145", "experiment": "Induction of morphological changes in human DU145 cells assessed as membrane blebbing at 1.25 to 5 uM after 48 hrs by acridine orange/ethidium bromide-dual staining based fluorescence microscopic method", "format": "functional, cell-based", "in_short": "as §4"}, "DU-145 [32]": {"test_system": "DU-145", "experiment": "Induction of apoptosis in human DU145 cells assessed as viable cells at 5 uM after 24 hrs by Annexin V-FITC/propidium iodide staining based flow cytometry (reference value: 90.32%)", "format": "functional", "conditions": "DU-145, 24 h, read-out: Activity"}}, "note": "Activity calls are given as the source filed them. The calls are words filed in the database; no cut-off is given here."}
{"smiles": "O=C1Nc2ccc(C(c3ccccc3)c3ccccc3)cc2/C1=C/c1cccc(OCc2cn(Cc3ccccc3)nn2)c1", "values": [{"measurement": "Activity", "setting": "DU-145 [1]", "value": "Dose-dependent effect"}, {"measurement": "Activity", "setting": "DU-145 [2]", "value": 99.7, "unit": "%"}, {"measurement": "Activity", "setting": "[3]", "value": 22.5, "unit": "%"}, {"measurement": "Activity", "setting": "DU-145 [4]", "value": "Dose-dependent effect"}, {"measurement": "Activity", "setting": "[5]", "value": "Dose-dependent effect"}, {"measurement": "viability at 2.5 µM", "setting": "DU-145 [6]", "value": 64.5, "unit": "%"}, {"measurement": "Activity", "setting": "DU-145 [7]", "value": 13, "unit": "%"}, {"measurement": "Activity", "setting": "DU-145 [8]", "value": "Active"}, {"measurement": "IC50", "setting": "[9]", "value": 4.28, "unit": "µM"}, {"measurement": "Activity", "setting": "DU-145 [10]", "value": 85.24, "unit": "%"}, {"measurement": "Activity", "setting": "[11]", "value": 43.7, "unit": "%"}, {"measurement": "IC50 at 48 h", "setting": "[12]", "value": 21.4, "unit": "µM"}, {"measurement": "Activity", "setting": "DU-145 [13]", "value": 15.46, "unit": "%"}, {"measurement": "Activity", "setting": "DU-145 [14]", "value": "Active"}, {"measurement": "viability at 1.25 µM", "setting": "DU-145 [15]", "value": 76.5, "unit": "%"}, {"measurement": "Activity", "setting": "DU-145 [16]", "value": 1.82, "unit": "%"}, {"measurement": "Activity", "setting": "DU-145 [17]", "value": "Active"}, {"measurement": "Activity", "setting": "DU-145 [18]", "value": "Active"}, {"measurement": "Activity", "setting": "DU-145 [19]", "value": 13.64, "unit": "%"}, {"measurement": "Activity", "setting": "DU-145 [20]", "value": "Dose-dependent effect"}, {"measurement": "Activity", "setting": "DU-145 [21]", "value": 64.28, "unit": "%"}, {"measurement": "Activity", "setting": "[22]", "value": 10.1, "unit": "%"}, {"measurement": "Activity", "setting": "DU-145 [23]", "value": 4.41, "unit": "%"}, {"measurement": "Activity", "setting": "DU-145 [24]", "value": "Active"}, {"measurement": "Activity", "setting": "DU-145 [25]", "value": "Active"}, {"measurement": "Activity", "setting": "DU-145 [26]", "value": "Active"}, {"measurement": "Activity", "setting": "[27]", "value": 12.7, "unit": "%"}, {"measurement": "IC50", "setting": "[28]", "value": 3.7, "unit": "µM"}, {"measurement": "Activity", "setting": "DU-145 [29]", "value": "Active"}, {"measurement": "IC50", "setting": "[30]", "value": 14.7, "unit": "µM"}, {"measurement": "Activity", "setting": "DU-145 [31]", "value": "Active"}, {"measurement": "viability at 5 µM", "setting": "DU-145 [32]", "value": 45.9, "unit": "%"}]}
